In ChEMBL document CHEMBL1138079 (J Med Chem, 2006):

How the values were obtained:
V79 [1] = assay: Antiproliferative activity against NTR expressing chinese hamster V79 cells after 72 hrs; type: functional, cell-based, Cricetulus griseus
Outline: (§1)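 V79 Chinese hamster fibroblasts: NTR⁺ cells stably transfected with a bicistronic NTR/puromycin-resistance vector and kept under puromycin selection; vector-only NTR⁻ controls. Seeded 1000 cells/well, recovered 24 h, then exposed to serially diluted drug for 3 days at 37 °C, initially up to 100 µM. SRB stain read at 570 nm. IC50 interpolated; ratio is NTR⁻/NTR⁺ IC50.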

SK-OV-3 [2] = assay: Ratio for antiproliferative activity against NTR- SKOV3 cells to NTR+ SKOV3 cells after 18 hrs; type: functional, Homo sapiens
Outline: (§2)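 SKOV3 ovarian carcinoma cells stably transduced with a retroviral NTR vector and selected with 1 mg/mL G418, compared with parental SKOV3. Plated at 20 000 cells/well and allowed to adhere 24 h. Prodrug range given for 18 h, then replaced with drug-free medium. MTT survival read 2 days later. Ratio is NTR⁻/NTR⁺ IC50.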

SK-OV-3 [3] = assay: Antiproliferative activity against human SKOV3 cells infected with 10 pfu/cell retrovirus after 18 hrs; type: functional, cell-based; conditions: SK-OV-3, 18 h
SK-OV-3 [4] = assay: Antiproliferative activity against NTR expressing human SKOV3 cells after 18 hrs; type: functional, cell-based; outline: as §2
SK-OV-3 [5] = assay: Antiproliferative activity against human SKOV3 cells infected with 100 pfu/cell retrovirus after 18 hrs; type: functional, cell-based
V79 [6] = assay: Antiproliferative activity against NTR expressing chinese hamster V79 cells after 1 hr; type: functional, cell-based, Cricetulus griseus
Outline: (§3)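 Same stable NTR⁺ and vector-only NTR⁻ V79 pair, seeded 1000 cells/well and recovered 24 h. Cells exposed to drug for 1 h only, initially up to 100 µM, then given drug-free medium. SRB viability was read 3 days after drug addition. IC50 is the concentration giving 50% of control cell number; ratio is NTR⁻/NTR⁺.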

V79 [7] = assay: Antiproliferative activity against chinese hamster V79 cells after 72 hrs; type: functional, cell-based, Cricetulus griseus; outline: as §1
V79 [8] = assay: Ratio for antiproliferative activity against NTR- V79 cells to NTR+ V79 cells after 1 hr; type: functional, cell-based, Cricetulus griseus; outline: as §3
SK-OV-3 [9] = assay: Ratio for antiproliferative activity against NTR- SKOV3 cells to NTR+ SKOV3 cells infected with 100 pfu/cell retrovirus after 18 hrs; type: functional, Homo sapiens
SK-OV-3 [10] = assay: Ratio for antiproliferative activity against NTR- SKOV3 cells to NTR+ SKOV3 cells infected with 10 pfu/cell retrovirus after 18 hrs; type: functional, Homo sapiens
SK-OV-3 [11] = assay: Antiproliferative activity against human SKOV3 cells after 18 hrs; type: functional, cell-based; outline: as §2
V79 [12] = assay: Antiproliferative activity against chinese hamster V79 cells after 1 hr; type: functional, cell-based; conditions: Cricetulus griseus, V79, 1 h; outline: as §3
nitroreductase = assay: (§4) Half life in phosphate buffer at pH 7 at 37 degC assessed as reduction by Escherichia coli nitroreductase by NR assay; type: ADME; conditions: Escherichia coli, Escherichia coli nitroreductase in phosphate buffer
Outline: (§5)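 Substrate at 0.2 mM with 1 mM NADH in 10 mM sodium phosphate buffer, pH 7.0, at 37 °C. Reaction started by adding 1.8 µg E. coli nitroreductase; 2 mM cysteine added for one compound. Aliquots taken at intervals, quenched with acetonitrile, frozen, then analysed by HPLC. Half-life calculated from substrate disappearance.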

V79 [13] = assay: Ratio for antiproliferative activity against NTR- V79 cells to NTR+ V79 cells after 72 hrs; type: functional, Cricetulus griseus; outline: as §1
SK-OV-3 [14] = assay: Antiproliferative activity against NTR expressing human SKOV3 cells […] after 18 hrs; type: functional, cell-based
[15] = as §4; type: ADME; conditions: buffer; outline: as §5

`NP(=O)(OCc1ccc([N+](=O)[O-])cc1)N(CCCl)CCCl` (racemic) showed an IC50 (V79 [1]; Cricetulus griseus, V79, 72 h) of 0.0004 µM, a Ratio (SK-OV-3 [2]) greater than 5600 and an IC50 (SK-OV-3 [3]) greater than 1000 µM. For the same molecule, the IC50 (SK-OV-3 [4]; Homo sapiens, SK-OV-3, 18 h) was 0.16 µM, the IC50 (SK-OV-3 [5]; Homo sapiens, SK-OV-3, 18 h) was greater than 1000 µM and the IC50 (V79 [6]; Cricetulus griseus, V79, 1 h) was 0.01 µM. The IC50 (V79 [7]; Cricetulus griseus, V79, 72 h) was 67 µM, the Ratio (V79 [8]) was greater than 10000 and the Ratio (SK-OV-3 [9]) was greater than 830. The Ratio (SK-OV-3 [10]) was greater than 160, the IC50 (SK-OV-3 [11]; Homo sapiens, SK-OV-3, 18 h) was greater than 890 µM and the IC50 (V79 [12]) was greater than 100 µM. The half-life (nitroreductase) was 2.3 min and the Ratio (V79 [13]) was 170000.

With `NC(=O)c1cc(N2CC2)c([N+](=O)[O-])cc1[N+](=O)[O-]` [TRETAZICAR] the IC50 (V79 [1]; Cricetulus griseus, V79, 72 h) was 0.036 µM, the Ratio (SK-OV-3 [2]) was greater than 400 and the IC50 (SK-OV-3 [3]) was 625 µM. It also gave an IC50 (SK-OV-3 [4]; Homo sapiens, SK-OV-3, 18 h) of 2 µM, an IC50 (SK-OV-3 [5]; Homo sapiens, SK-OV-3, 18 h) greater than 1000 µM and an IC50 (V79 [6]; Cricetulus griseus, V79, 1 h) of 0.31 µM. For the same molecule, the IC50 (V79 [7]; Cricetulus griseus, V79, 72 h) was 254 µM, the Ratio (V79 [8]) was greater than 320 and the Ratio (SK-OV-3 [9]) was greater than 210. The Ratio (SK-OV-3 [10]) was 12, the IC50 (SK-OV-3 [11]; Homo sapiens, SK-OV-3, 18 h) was greater than 790 µM and the IC50 (V79 [12]) was greater than 100 µM. The half-life (nitroreductase) was 5 min and the Ratio (V79 [13]) was 7100.

`O=[N+]([O-])c1ccc(C2CCOP(=O)(N(CCCl)CCCl)N2)cc1` (racemic; trans) gave an IC50 (V79 [1]; Cricetulus griseus, V79, 72 h) of 51.5 µM, a Ratio (SK-OV-3 [2]) greater than 4.8 and an IC50 (SK-OV-3 [4]; sk-ov-3) of 210 µM. The IC50 (SK-OV-3 [5]; Homo sapiens, SK-OV-3, 18 h) was greater than 1000 µM, the IC50 (V79 [7]; Cricetulus griseus, V79, 72 h) was greater than 100 µM and the Ratio (SK-OV-3 [9]) was greater than 4.5. For the same molecule, the IC50 (SK-OV-3 [14]; sk-ov-3) was 220 µM, the IC50 (SK-OV-3 [11]; Homo sapiens, SK-OV-3, 18 h) was greater than 1000 µM and the T1/2 [15] was 2.9 min. It also gave a Ratio (V79 [13]) greater than 1.9.

For `O=P1(N(CCCl)CCCl)NC(OO)CCO1` (stereo not given) [PERFOSFAMIDE], the IC50 (V79 [1]; Cricetulus griseus, V79, 72 h) was 2.7 µM, the IC50 (V79 [7]; Cricetulus griseus, V79, 72 h) was 3.1 µM and the Ratio (V79 [13]) was 1.1.

For `O=[N+]([O-])c1ccc(C2CCNP(=O)(N(CCCl)CCCl)N2)cc1` (racemic; trans), the IC50 (V79 [1]; v79) was 48.3 µM, the IC50 (V79 [7]; v79) was greater than 100 µM and the T1/2 [15] was 4.2 min. The Ratio (V79 [13]) was greater than 2.1.

In the case of `O=[N+]([O-])c1ccc(C2CCNP(=O)(N(CCCl)CCCl)O2)cc1` (racemic; cis), the IC50 (V79 [1]; v79) is reported as 0.029 µM, the Ratio (SK-OV-3 [2]) is reported as greater than 440 and the IC50 (SK-OV-3 [5]; sk-ov-3) is reported as 680 µM. The IC50 (V79 [6]; v79) was 0.34 µM, the IC50 (V79 [7]; v79) was 832 µM and the Ratio (V79 [8]) was greater than 290. It also gave a Ratio (SK-OV-3 [9]) of 150, an IC50 (SK-OV-3 [14]; sk-ov-3) of 4.7 µM and an IC50 (SK-OV-3 [11]; sk-ov-3) greater than 930 µM. It also gave a T1/2 [15] of 5.2 min and a Ratio (V79 [13]) of 29000.

Molecule `O=[N+]([O-])c1ccc(C2CCOP(=O)(N(CCCl)CCCl)N2)cc1` (racemic; cis) has an IC50 (V79 [1]; v79) of 45.3 µM, a Ratio (SK-OV-3 [2]) greater than 1.9 and an IC50 (SK-OV-3 [4]; sk-ov-3) of 530 µM. For the same molecule, the Ratio (SK-OV-3 [9]) was greater than 1.9, the IC50 (SK-OV-3 [14]; sk-ov-3) was 530 µM and the T1/2 [15] was 11.9 min. The Ratio (V79 [13]) was greater than 2.2.

In the case of `O=[N+]([O-])c1ccc(C2CCNP(=O)(N(CCCl)CCCl)O2)cc1` (racemic; trans), the IC50 (V79 [1]; Cricetulus griseus, V79, 72 h) is reported as 0.027 µM, the Ratio (SK-OV-3 [2]) is reported as 270 and the IC50 (SK-OV-3 [4]; Homo sapiens, SK-OV-3, 18 h) is reported as 2.1 µM. The IC50 (SK-OV-3 [5]; Homo sapiens, SK-OV-3, 18 h) was greater than 1000 µM, the IC50 (V79 [6]; Cricetulus griseus, V79, 1 h) was 0.17 µM and the IC50 (V79 [7]; Cricetulus griseus, V79, 72 h) was 608 µM. It also gave a Ratio (V79 [8]) greater than 590, a Ratio (SK-OV-3 [9]) greater than 200 and an IC50 (SK-OV-3 [14]; Homo sapiens, SK-OV-3, 18 h) of 5 µM. The IC50 (SK-OV-3 [11]; Homo sapiens, SK-OV-3, 18 h) was 570 µM, the IC50 (V79 [12]) was greater than 100 µM and the half-life (nitroreductase) was 3.9 min. It also gave a Ratio (V79 [13]) of 23000.

With `O=[N+]([O-])c1ccc(C2CCNP(=O)(N(CCCl)CCCl)N2)cc1` (racemic; cis) the IC50 (V79 [1]; v79) was 4.6 µM, the IC50 (V79 [7]; Cricetulus griseus, V79, 72 h) was 56.8 µM and the half-life (nitroreductase) was 6.4 min. The Ratio (V79 [13]) was 12.
